Columns and labels:
Homo sapiens [1] = species: Homo sapiens; assay: Selectivity for human recombinant adenosine A2B receptor over human recombinant adenosine A1 receptor
Adenosine receptor A2b = molecular target: T1, Adenosine receptor A2b (Homo sapiens, UniProt P29275); assay: Displacement of [3H]ZM-241385 from human recombinant adenosine A2B receptor expressed in HEK293 cells; format: cell-based
T1 sequence (P29275 whole entry): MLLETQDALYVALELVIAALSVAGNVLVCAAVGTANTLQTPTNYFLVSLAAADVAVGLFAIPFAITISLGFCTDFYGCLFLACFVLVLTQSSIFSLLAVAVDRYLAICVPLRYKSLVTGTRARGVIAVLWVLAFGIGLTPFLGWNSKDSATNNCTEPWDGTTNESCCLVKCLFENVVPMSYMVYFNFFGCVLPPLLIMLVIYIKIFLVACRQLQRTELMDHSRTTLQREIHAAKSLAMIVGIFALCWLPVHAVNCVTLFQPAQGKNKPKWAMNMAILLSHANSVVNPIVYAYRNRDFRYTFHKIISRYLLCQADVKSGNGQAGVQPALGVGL
Method in brief: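 Membranes from HEK293 cells stably expressing human A2B receptor; competition with 10 nM radioligand, 50 µg membrane protein, in 50 mM Tris/1 mM EDTA with 1 U/mL adenosine deaminase, 25 °C for 90 min with gentle agitation; filtration, four ice-cold Tris/MgCl2 washes. Nonspecific binding defined with 10 µM unlabelled ligand; Ki calculated.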

Adenosine receptor A1 = molecular target: T2, Adenosine receptor A1 (Homo sapiens, UniProt P30542); assay: Displacement of [3H]CPX from human recombinant adenosine A1 receptor expressed in CHO cells; format: cell-based
T2 sequence (P30542 whole entry): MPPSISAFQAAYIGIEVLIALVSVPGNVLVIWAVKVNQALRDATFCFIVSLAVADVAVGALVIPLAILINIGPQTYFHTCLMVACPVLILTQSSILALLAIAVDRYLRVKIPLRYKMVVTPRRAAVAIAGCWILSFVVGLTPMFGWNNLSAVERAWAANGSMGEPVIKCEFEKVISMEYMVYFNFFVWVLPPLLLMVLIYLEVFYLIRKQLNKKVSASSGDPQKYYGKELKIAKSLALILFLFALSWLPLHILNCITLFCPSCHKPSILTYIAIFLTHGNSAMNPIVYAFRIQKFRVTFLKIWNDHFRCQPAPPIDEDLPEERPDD
Method in brief: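 CHO cell membranes stably expressing human A1 receptor; 0.5 nM [3H]CPX competed with test compound in 50 mM Tris/1 mM EDTA plus 1 U/mL adenosine deaminase, 25 °C, 90 min, gentle agitation; filtration and four ice-cold Tris/MgCl2 washes. Nonspecific binding defined with 1 µM CPX; Ki values derived.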

Adenosine receptor A2a = Adenosine receptor A2a (Homo sapiens, UniProt P29274); assay: Displacement of [3H]ZM-241385 from human recombinant adenosine A2A receptor expressed in HEK293 cells; format: cell-based
Method in brief: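 Membranes from HEK293 cells stably expressing human A2A receptor; 2 nM radioligand competed in 50 mM Tris/1 mM EDTA with 1 U/mL adenosine deaminase for 90 min at 25 °C with agitation; filtration, four ice-cold Tris/MgCl2 washes. Nonspecific binding defined with 1 µM unlabelled ligand; Ki computed.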

Adenosine receptor A3 = molecular target: T3, Adenosine receptor A3 (Homo sapiens, UniProt P0DMS8); assay: Displacement of [125I]ABMECA from human recombinant adenosine A3 receptor expressed in CHO cells; format: cell-based
T3 sequence (P0DMS8 whole entry): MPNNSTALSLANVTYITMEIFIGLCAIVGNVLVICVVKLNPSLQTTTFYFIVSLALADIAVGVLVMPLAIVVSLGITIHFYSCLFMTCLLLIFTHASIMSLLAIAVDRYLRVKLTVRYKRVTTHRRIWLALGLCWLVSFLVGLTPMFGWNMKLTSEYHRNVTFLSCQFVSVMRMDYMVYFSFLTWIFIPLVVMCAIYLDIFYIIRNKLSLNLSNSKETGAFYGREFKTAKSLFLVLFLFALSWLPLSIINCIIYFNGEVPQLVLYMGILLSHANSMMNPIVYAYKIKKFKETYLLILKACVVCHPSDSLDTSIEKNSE
Method in brief: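 Human A3 receptor stably expressed in CHO cells; membranes incubated with 0.1 nM 125I-AB-MECA and test compound in 50 mM Tris, 1 mM EDTA, 10 mM MgCl2 plus 1 U/mL adenosine deaminase, 25 °C, 90 min; filtration, four ice-cold washes. Nonspecific binding defined with 1 µM IB-MECA; Ki determined.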

Homo sapiens [2] = species: Homo sapiens; assay: Selectivity for human recombinant adenosine A2B receptor over human recombinant adenosine A2A receptor
Homo sapiens [3] = species: Homo sapiens; assay: Selectivity for human recombinant adenosine A2B receptor over human recombinant adenosine A3 receptor

Adenosine receptor A2a, sequence (P29274 whole entry): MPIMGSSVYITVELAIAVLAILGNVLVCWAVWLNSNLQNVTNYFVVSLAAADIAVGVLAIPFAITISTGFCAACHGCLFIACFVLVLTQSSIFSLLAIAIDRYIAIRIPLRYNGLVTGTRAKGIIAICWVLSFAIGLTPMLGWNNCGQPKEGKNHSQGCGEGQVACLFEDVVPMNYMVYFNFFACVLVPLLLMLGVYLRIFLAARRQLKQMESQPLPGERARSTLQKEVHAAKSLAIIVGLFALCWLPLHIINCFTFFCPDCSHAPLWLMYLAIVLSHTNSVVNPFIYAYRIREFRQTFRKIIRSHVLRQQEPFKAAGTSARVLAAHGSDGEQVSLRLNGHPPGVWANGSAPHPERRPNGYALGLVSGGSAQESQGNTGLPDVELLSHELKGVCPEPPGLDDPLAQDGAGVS

| Structure (SMILES) | Ratio Ki (Homo sapiens [1]) | Ki (Adenosine receptor A2b) | Ki (Adenosine receptor A1) | Ki (Adenosine receptor A2a) | Ki (Adenosine receptor A3) | Ratio Ki (Homo sapiens [2]) | Ratio Ki (Homo sapiens [3]) |
| --- | --- | --- | --- | --- | --- | --- | --- |
| CCn1c(=O)n(CC(C)C)c(=O)c2[nH]c(-c3cnn(Cc4cccc(C(F)(F)F)c4)c3)nc21 | 57 | 11 nM | 631 nM | 1090 nM | 250 nM | 99 | 23 |
| CCCn1c(=O)c2[nH]c(-c3cnn(Cc4nc(-c5ccc(Cl)cc5)no4)c3)nc2n(CC)c1=O | 56 | 16 nM | 910 nM | 3780 nM | 413 nM | 236 | 25 |
| CCCn1c(=O)c2[nH]c(-c3cnn(Cc4cc(-c5ccc(Cl)cc5)on4)c3)nc2n(CC)c1=O | 5 | 42 nM | 200 nM | 781 nM | – | 18 | – |
| CCCCn1c(=O)c2[nH]c(-c3cnn(Cc4ccccc4)c3)nc2n(C)c1=O | 13 | 30 nM | 416 nM | 247 nM | – | 8 | – |
| CC(C)Cn1c(=O)c2[nH]c(-c3cnn(Cc4ccccc4)c3)nc2n(C)c1=O | 16 | 21 nM | 347 nM | 408 nM | 204 nM | 19 | 9 |
| CCCn1c(=O)c2[nH]c(-c3cnn(Cc4noc(-c5ccc(Cl)cc5)n4)c3)nc2n(CC)c1=O | > 18 | 335 nM | > 6000 nM | > 5000 nM | – | > 15 | – |
| CCn1c(=O)c2[nH]c(-c3cnn(Cc4cccc(F)c4)c3)nc2n(C)c1=O | 58 | 6 nM | 350 nM | 231 nM | 282 nM | 38 | 47 |
| CCCn1c(=O)c2[nH]c(-c3cnn(Cc4cccnc4)c3)nc2n(CC)c1=O | 23 | 22 nM | 522 nM | 312 nM | – | 14 | – |
| CCn1c(=O)c2[nH]c(-c3cn[nH]c3)nc2n(C)c1=O | – | 120 nM | – | – | – | – | – |
| CCn1c(=O)n(CC2CC2)c(=O)c2[nH]c(-c3cnn(Cc4ccccc4)c3)nc21 | 11 | 27 nM | 314 nM | 181 nM | – | 6 | – |
| CCCn1c(=O)c2[nH]c(-c3cnn(Cc4cccc(F)c4)c3)nc2n(CCC)c1=O | 13 | – | – | – | – | 17 | 4 |
| CCCn1c(=O)c2[nH]c(-c3cn[nH]c3)nc2n(CC)c1=O | 4 | 49 nM | 178 nM | 496 nM | – | 10 | – |

The remaining lines, values ahead:

| Ratio Ki (Homo sapiens [1]) | Ki (Adenosine receptor A2b) | Ki (Adenosine receptor A1) | Ki (Adenosine receptor A2a) | Ki (Adenosine receptor A3) | Ratio Ki (Homo sapiens [2]) | Ratio Ki (Homo sapiens [3]) | Structure (SMILES) |
| --- | --- | --- | --- | --- | --- | --- | --- |
| 12 | – | – | – | – | 28 | 10 | CCCn1c(=O)c2[nH]c(-c3cnn(Cc4cccc(C(F)(F)F)c4)c3)nc2n(CCC)c1=O |
| 3 | 199 nM | 617 nM | 633 nM | – | 3 | – | CC(C)Cn1c(=O)c2[nH]c(-c3cnn(Cc4cccc(C(F)(F)F)c4)c3)nc2n(C)c1=O |
| 9 | 46 nM | 410 nM | 411 nM | – | 9 | – | CCCn1c(=O)c2[nH]c(-c3cnn(Cc4ccccn4)c3)nc2n(CC)c1=O |
| 9 | 42 nM | 376 nM | 1390 nM | – | 33 | – | CC(C)Cn1c(=O)c2[nH]c(-c3cn[nH]c3)nc2n(C)c1=O |
| 11 | 26 nM | 305 nM | 217 nM | – | 8 | – | CCCCn1c(=O)c2[nH]c(-c3cnn(Cc4cccc(F)c4)c3)nc2n(C)c1=O |

From ChEMBL document CHEMBL1145545, “Discovery of a novel A2B adenosine receptor antagonist as a clinical candidate for chronic inflammatory airway diseases” (J Med Chem, 2008)
